# Source: PubChem BioAssay
# Rows were chosen to be rich in hits. Some 2.2% of all compounds tested hit in one or more screens of this group.
# Tn6 DDE FP: inhibitors of Tn6 peptide binding to fibrin DD(E), primary screen, biochemical, fluorescence polarization, human fibrin, Tn6 probe; Fibrin DD(E) TRITC-Tn6 fluorescence polarization displacement; inhibition, % at 8.3 µM; 370,000 compounds, 0.21% hits;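 active means inhibition above a per-campaign cutoff: mean of compounds within control limits plus 3 SD, cut at about 15% in these data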;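 further: 0% = median of all compound wells on the plate and 100% = blocking peptide control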
# SKN-1 inh: suppressors of acrylamide-induced Pgst-4::GFP reporter in worms, primary screen, SKN-1 inhibitor project, whole organism, uHTS, GFP/RFP fluorescence ratio, strain VP596. C. elegans VP596 Pgst-4::GFP/RFP ratio, 24 h. inhibition, % at 21.8 µM. 360,000 compounds, 0.49% hits;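 active means interference check ratio from 0.5 to 1.5 plus GFP to RFP signal ratio inhibition reaching or exceeding a fixed threshold, cut at about 30% in these data, passing the limit was not always enough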
# DDE Tn7 FP inh: inhibitors of Tn7 peptide binding to fibrin DD(E), primary screen, biochemical, fluorescence polarization, human fibrin, Tn7 probe; Fibrinogen beta chain (Homo sapiens), P02675; FP displacement of FITC-Tn7 peptide from fibrin DD(E); 0% = median of compound wells per plate; inhibition, % at 8.3 µM; 370,000 compounds, 0.13% hits; AID 720508, 2013;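 active means inhibition above the mean of compounds falling within the control limits plus 3 SD of them, cut at about 14% in these data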;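 further: 0% = plate median of compound wells and 100% = 10 µM Aha-Tn7 peptide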
#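 Measure: % inhibition scaled between sample-field median and high-control FP; Test system: human fibrin DD(E); Quantity: 2 µM final DD(E) protein; Doses: one dose, 8.3 µM nominal; Schedule: compound with protein 10 min, then 3 h after probe, room temperature; Detection: fluorescence polarization; Medium: Tris buffer with calcium and detergent, pH 7.8.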
# Neddylation inh: inhibitors of cullin neddylation, primary screen, biochemical, TR-FRET, uHTS, NAE and Ubc12; NEDD8-conjugating enzyme Ubc12 (Homo sapiens) + NEDD8-activating enzyme E1 regulatory …; calls only at 25 µM; 360,000 compounds, 0.58% hits; in the data active means inhibition above about 36%
# KLK7 zymogen act: proKLK7 zymogen activators, primary screen, biochemical, fluorescence intensity | Kallikrein-7 (Homo sapiens), P49862 | purified proKLK7, EDANS-DABCYL substrate fluorescence; 100% is mature enzyme control, 0% vehicle | activation, % at 7 µM | 370,000 compounds, 0.9% hits;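 active means activation above the mean of all tested compounds plus 3 SD, computed per campaign excluding outliers beyond control limits, cut at about 13% in these data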
# Target sequence (P49862 whole entry, looked up): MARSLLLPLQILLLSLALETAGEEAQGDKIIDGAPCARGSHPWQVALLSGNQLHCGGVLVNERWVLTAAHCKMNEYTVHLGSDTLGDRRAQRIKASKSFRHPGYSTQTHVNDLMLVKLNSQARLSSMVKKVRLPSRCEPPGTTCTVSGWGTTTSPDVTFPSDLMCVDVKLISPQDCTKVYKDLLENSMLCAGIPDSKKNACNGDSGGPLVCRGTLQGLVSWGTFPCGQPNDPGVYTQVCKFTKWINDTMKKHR
# MT1-MMP act inh: blockers of MT1-MMP proenzyme processing, primary screen, HT1080 RFP-PRO-GFP cells, GFP/RFP fluorescence; GFP/RFP ratio fluorescence, overnight; percent of plate control window, DMSO zero; GFP/RFP ratio change, % at 20 µM; 360,000 compounds, 0.061% hits; AID 651647, 2012;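 active means GFP/RFP ratio change of at least 30% with cell ATP level not reduced by more than half and red fluorescence within 50% of control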
#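 Compound: 20 µM single dose, 1% DMSO / System: HT1080 RFP-PRO-GFP cells / Controls: DMSO and RFP-L50D-GFP cell wells / Read-out basis: GFP/RFP fluorescence ratio / Schedule: overnight compound exposure at 37 °C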
# Starred values were filed as active, the others as inactive; i = inactive; / = not tested or not shown; + = active, no number.
SMILES,Tn6 DDE FP,SKN-1 inh,DDE Tn7 FP inh,Neddylation inh,KLK7 zymogen act,MT1-MMP act inh
CC(C)[C@H](NC(=O)c1ccccc1)C(=O)OCC(=O)/C=C1/N(C)c2ccccc2C1(C)C,-2,17,3,i,-2,5
CCOC(=O)N1CCN(CCC(=O)Nc2ccccc2OC)CC1,-5,24,-1,i,0,1
CC[C@]12c3[nH]c4cc(-c5ccco5)ccc4c3CCN1C(=O)[C@@H](CC(=O)NCC13CC4CC(CC(C4)C1)C3)C[C@@H]2C(=O)N1CCN(C(=O)c2ccco2)CC1,-7,1,-1,/,-17,-3
CCN(C(=O)COC(=O)c1oc2ccc(OC)cc2c1C)C1CCCCC1,-9,13,4,+,-6,2
Cn1c(C(=O)NCCCN2CCOCC2)cc2c(=O)n(C)c3ccccc3c21,-5,-3,-1,i,-1,1
COc1cccc(NC(=O)CCC(=O)Nc2ccc3nc(N4CCOCC4)cc(C)c3c2)c1,1,16,0,+,-4,-2
COc1cccc(CN2CCN(c3ccc(F)cc3)C2=O)c1,-2,2,2,i,0,5
CC(C)OCCCNC(=O)c1cc(S(=O)(=O)N2CCCCC2)c[nH]1,-3,4,5,i,0,2
CN(c1ccccc1)c1nc2ccsc2c(=O)s1,10,43*,4,i,1,-2
COCCCNC(=O)c1cn(CC(C)C)c(=O)c2c1c1ccccc1n2C,-1,50*,-3,/,-13,2
CNc1snc(C)c1C(=O)OC(C)C(=O)Nc1cccc(C)c1 (stereo unspecified),-5,-7,-7,i,0,-5
COC(=O)C1=C(C)NC(C)=C(C(=O)OC)C1c1cn(-c2ccccc2)nc1-c1ccco1,-1,-6,-5,/,55*,-10
COc1ccc(-c2nc(C#N)c(NCc3cccnc3)o2)cc1OC,-7,28,-3,+,-1,5
O=c1[nH]cnc2cc(-c3ccccc3)sc12,4,-4,-1,i,0,6
COc1ccc(/C=C/C(=O)Nc2ccccc2C(F)(F)F)cc1,-2,10,3,i,-1,1
O=[N+]([O-])c1ccc(NCCNc2ccc([N+](=O)[O-])cc2)cc1,6,16,8,i,1,18
CCOC(=O)C(=CNc1ccc2c(c1)nnn2-c1ccc(Cl)cc1)C(=O)OCC,8,-1,3,+,-2,6
CCN(CC)c1ccc(/C=C2/C(=O)c3ccc(C(=O)O)cc3C2=O)cc1,-5,52*,-8,i,0,-30
CCOP(=O)(CC(C(C)=O)C(O)c1ccccc1)OCC (stereo unspecified),0,-5,14*,i,0,-4
COC(=O)c1ccc(COn2c(=O)c(C)[n+]([O-])c3ccccc32)cc1,-4,44*,-3,i,1,-162
C=CCN1C=C/C(=C\C=C(C#N)C#N)c2ccccc21,-5,35*,-4,i,0,14
Cc1cc(C)nc(NC(=O)c2cc(-c3ccc4c(c3)OCO4)nc3ccccc23)c1,-11,13,-6,+,-32,-9
COc1ccc(/C=C(/C#N)c2cccnc2)cc1OC,-10,0,3,i,0,3
CCOc1ccccc1-n1nnnc1SCC(=O)OC,3,-3,8,i,0,4
CCc1cc(=O)oc2c(CNC(Cc3ccccc3)C(=O)O)c(O)ccc12 (stereo unspecified),6,/,-4,/,-5,/
